Reference: ChEMBL document CHEMBL3045565, “Microwave synthesis, characterization and bio-efficacy evaluation of novel chalcone based 6-carbethoxy-2-cyclohexen-1-one and 2H-indazol-3-ol derivatives” (Eur J Med Chem, 2013)
Values after ≈ are worked out from the molar mass of the structure shown.

Key:
Type in all cases: functional
Bacillus thuringiensis [1] = experiment: Antibacterial activity against Bacillus thuringiensis MTCC 6941 assessed as growth inhibition at 100 ug/disk after 24 hr by disk diffusion method; details: MTCC 6941, 24 h, read-out: DIZ
Procedure, shortened: (§1)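 Disk diffusion on nutrient agar. Strains kept on NA slants at 37 °C and subcultured in nutrient broth before testing. A log-phase culture was spread on solidified medium, and sterile disks were loaded with compound from DMSO stock. DMSO served as control, with commercial antibiotics for reference. Plates ran 24 h at 37 °C, and inhibition zones (mm) were read in quadruplicate.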

Pseudomonas aeruginosa [2] = experiment: Antibacterial activity against Pseudomonas aeruginosa MTCC 2581 assessed as growth inhibition at 100 ug/disk after 24 hr by disk diffusion method; details: MTCC 2581, 24 h, read-out: DIZ; procedure, shortened: as §1
[3] = tested on: Radical scavenging activity; experiment: Antioxidant activity assessed as DPPH free radical scavenging activity after 20 min by UV-Vis spectrophotometric analysis; parameters: concentration or dose not given beside the values
Procedure, shortened: (§2)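 DPPH radical scavenging: samples were held at room temperature for 20 min in the dark, and absorbance was read at 517 nm. The control contained DMSO without compound, and methanol was used for baseline correction. Scavenging percentage was calculated from the absorbances.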

Dickeya chrysanthemi [4] = experiment: Antibacterial activity against Erwinia chrysanthemi ITCC B-40 assessed as as growth inhibition after 24 hr by broth dilution method; details: ITCC B-40, 24 h
Procedure, shortened: (§3)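 Broth dilution, with streptomycin as the standard. MIC was taken as the lowest concentration giving more than 90% bacterial inhibition.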

Athelia rolfsii = experiment: Antifungal activity against Athelia rolfsii ITCC 6181 by food poisoning method; details: Agroathelia rolfsii
Procedure, shortened: (§4)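 Poisoned food technique on PDA at several concentrations. A 5 mm mycelial plug from the growing edge of a 2-week-old colony was placed inoculum-side down at the plate centre. Plates incubated at 27 °C until control growth was nearly complete. Colony diameter measured, percent inhibition calculated against control, LC50 derived. Four replicates per treatment.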

Xanthomonas oryzae [5] = experiment: Antibacterial activity against Xanthomonas oryzae ITCC B-47 assessed as as growth inhibition at 100 ug/disk after 24 hr by disk diffusion method; details: ITCC B-47, 24 h, read-out: DIZ
Rhizoctonia solani = experiment: Antifungal activity against Rhizoctonia solani ITCC 5563 by food poisoning method; procedure, shortened: as §4
Staphylococcus aureus [6] = experiment: Antibacterial activity against Staphylococcus aureus MTCC 3160 assessed as growth inhibition at 100 ug/disk after 24 hr by disk diffusion method; details: MTCC 3160, 24 h, read-out: DIZ; procedure, shortened: as §1
Klebsiella pneumoniae [7] = experiment: Antibacterial activity against Klebsiella pneumoniae MTCC 7028 assessed as growth inhibition at 100 ug/disk after 24 hr by disk diffusion method; details: MTCC 7028, 24 h, read-out: DIZ; procedure, shortened: as §1
Dickeya chrysanthemi [8] = experiment: Antibacterial activity against Erwinia chrysanthemi ITCC B-40 assessed as as growth inhibition at 100 ug/disk after 24 hr by disk diffusion method; details: ITCC B-40, 24 h, read-out: DIZ; procedure, shortened: as §1
Bacillus pumilus [9] = experiment: Antibacterial activity against Bacillus pumilus MTCC 2466 assessed as growth inhibition at 100 ug/disk after 24 hr by disk diffusion method; details: MTCC 2466, 24 h, read-out: DIZ; procedure, shortened: as §1
Xanthomonas oryzae [10] = experiment: Antibacterial activity against Xanthomonas oryzae ITCC B-47 assessed as as growth inhibition at 25 ug/disk after 24 hr by disk diffusion method; details: ITCC B-47, 24 h, read-out: DIZ
Pseudomonas aeruginosa [11] = experiment: Antibacterial activity against Pseudomonas aeruginosa MTCC 2581 assessed as growth inhibition at 25 ug/disk after 24 hr by disk diffusion method; details: MTCC 2581, 24 h, read-out: DIZ
Staphylococcus aureus [12] = experiment: Antibacterial activity against Staphylococcus aureus MTCC 3160 assessed as growth inhibition at 25 ug/disk after 24 hr by disk diffusion method; details: MTCC 3160, 24 h, read-out: DIZ
Bacillus thuringiensis [13] = experiment: Antibacterial activity against Bacillus thuringiensis MTCC 6941 assessed as growth inhibition at 25 ug/disk after 24 hr by disk diffusion method; details: MTCC 6941, 24 h, read-out: DIZ
Klebsiella pneumoniae [14] = experiment: Antibacterial activity against Klebsiella pneumoniae MTCC 7028 assessed as growth inhibition at 25 ug/disk after 24 hr by disk diffusion method; details: MTCC 7028, 24 h, read-out: DIZ
Bacillus pumilus [15] = experiment: Antibacterial activity against Bacillus pumilus MTCC 2466 assessed as growth inhibition at 25 ug/disk after 24 hr by disk diffusion method; details: MTCC 2466, 24 h, read-out: DIZ
Dickeya chrysanthemi [16] = experiment: Antibacterial activity against Erwinia chrysanthemi ITCC B-40 assessed as as growth inhibition at 25 ug/disk after 24 hr by disk diffusion method; details: ITCC B-40, 24 h, read-out: DIZ
Klebsiella pneumoniae [17] = experiment: Antibacterial activity against Klebsiella pneumoniae MTCC 7028 assessed as growth inhibition after 24 hr by broth dilution method; details: MTCC 7028, 24 h; procedure, shortened: as §3
[18] = tested on: Radical scavenging activity; experiment: Antioxidant activity assessed as DPPH free radical scavenging activity at 20 ug/mL after 20 min by UV-Vis spectrophotometric analysis; procedure, shortened: as §2
[19] = tested on: Radical scavenging activity; experiment: Antioxidant activity assessed as DPPH free radical scavenging activity at 60 ug/mL after 20 min by UV-Vis spectrophotometric analysis; procedure, shortened: as §2
[20] = tested on: Radical scavenging activity; experiment: Antioxidant activity assessed as DPPH free radical scavenging activity at 500 ug/mL after 20 min by UV-Vis spectrophotometric analysis; procedure, shortened: as §2
[21] = tested on: Radical scavenging activity; experiment: Antioxidant activity assessed as DPPH free radical scavenging activity at 40 ug/mL after 20 min by UV-Vis spectrophotometric analysis; procedure, shortened: as §2
[22] = tested on: Radical scavenging activity; experiment: Antioxidant activity assessed as DPPH free radical scavenging activity at 300 ug/mL after 20 min by UV-Vis spectrophotometric analysis; procedure, shortened: as §2
[23] = tested on: Radical scavenging activity; experiment: Antioxidant activity assessed as DPPH free radical scavenging activity at 400 ug/mL after 20 min by UV-Vis spectrophotometric analysis; procedure, shortened: as §2
[24] = tested on: Radical scavenging activity; experiment: Antioxidant activity assessed as DPPH free radical scavenging activity at 100 ug/mL after 20 min by UV-Vis spectrophotometric analysis; procedure, shortened: as §2
[25] = tested on: Radical scavenging activity; experiment: Antioxidant activity assessed as DPPH free radical scavenging activity at 200 ug/mL after 20 min by UV-Vis spectrophotometric analysis; procedure, shortened: as §2
[26] = tested on: Radical scavenging activity; experiment: Antioxidant activity assessed as DPPH free radical scavenging activity at 80 ug/mL after 20 min by UV-Vis spectrophotometric analysis; procedure, shortened: as §2
[27] = tested on: Radical scavenging activity; experiment: Antioxidant activity assessed as DPPH free radical scavenging activity at 10 ug/mL after 20 min by UV-Vis spectrophotometric analysis; procedure, shortened: as §2

Structure (SMILES): CCOC(=O)C1C(=O)C=C(c2ccc(Cl)cc2)CC1c1ccc(OC)cc1 (stereo not given)
- zone of inhibition at 100 µg/disc (Bacillus thuringiensis [1]): 0 mm
- zone of inhibition at 100 µg/disc (Pseudomonas aeruginosa [2]): 0 mm
- Activity [3]: 4.74%
- MIC (Dickeya chrysanthemi [4]): 73.6 µg/mL (≈ 191 µM)
- LC50 (Athelia rolfsii): 372 µg/mL (≈ 967 µM)
- zone of inhibition at 100 µg/disc (Xanthomonas oryzae [5]): 0 mm
- LC50 (Rhizoctonia solani): 58 µg/mL (≈ 151 µM)
- zone of inhibition at 100 µg/disc (Staphylococcus aureus [6]): 0 mm
- zone of inhibition at 100 µg/disc (Klebsiella pneumoniae [7]): 0 mm
- zone of inhibition at 100 µg/disc (Dickeya chrysanthemi [8]): 15 mm
- zone of inhibition at 100 µg/disc (Bacillus pumilus [9]): 0 mm

Structure (SMILES): CC1(C)S[C@@H]2[C@H](NC(=O)[C@H](N)c3ccccc3)C(=O)N2[C@H]1C(=O)O [AMPICILLIN]
- zone of inhibition at 25 µg/disc (Xanthomonas oryzae [10]): 5 mm
- zone of inhibition at 25 µg/disc (Pseudomonas aeruginosa [11]): 10 mm
- zone of inhibition at 25 µg/disc (Staphylococcus aureus [12]): 10 mm
- zone of inhibition at 25 µg/disc (Bacillus thuringiensis [13]): 0 mm
- zone of inhibition at 25 µg/disc (Klebsiella pneumoniae [14]): 10 mm
- zone of inhibition at 25 µg/disc (Bacillus pumilus [15]): 20 mm
- zone of inhibition at 25 µg/disc (Dickeya chrysanthemi [16]): 20 mm

Structure (SMILES): CN[C@@H]1[C@H](O[C@H]2[C@H](O[C@H]3[C@H](O)[C@@H](O)[C@H](N=C(N)N)[C@@H](O)[C@@H]3N=C(N)N)O[C@@H](C)[C@]2(O)C=O)O[C@@H](CO)[C@H](O)[C@H]1O [STREPTOMYCIN]
- MIC (Dickeya chrysanthemi [4]): 4.6 µg/mL (≈ 7.91 µM)
- zone of inhibition at 25 µg/disc (Xanthomonas oryzae [10]): 20 mm
- zone of inhibition at 25 µg/disc (Pseudomonas aeruginosa [11]): 20 mm
- MIC (Klebsiella pneumoniae [17]): 3.1 µg/mL (≈ 5.33 µM)
- zone of inhibition at 25 µg/disc (Staphylococcus aureus [12]): 20 mm
- zone of inhibition at 25 µg/disc (Bacillus thuringiensis [13]): 20 mm
- zone of inhibition at 25 µg/disc (Klebsiella pneumoniae [14]): 20 mm
- zone of inhibition at 25 µg/disc (Bacillus pumilus [15]): 15 mm
- zone of inhibition at 25 µg/disc (Dickeya chrysanthemi [16]): 20 mm

Structure (SMILES): CCOC(=O)C1C(=O)C=C(c2ccccc2)CC1c1ccc(OC)cc1 (stereo not given)
- zone of inhibition at 100 µg/disc (Bacillus thuringiensis [1]): 0 mm
- zone of inhibition at 100 µg/disc (Pseudomonas aeruginosa [2]): 0 mm
- Activity [3]: 2.69%
- MIC (Dickeya chrysanthemi [4]): 5.9 µg/mL (≈ 16.8 µM)
- LC50 (Athelia rolfsii): 347 µg/mL (≈ 990 µM)
- zone of inhibition at 100 µg/disc (Xanthomonas oryzae [5]): 0 mm
- LC50 (Rhizoctonia solani): 116 µg/mL (≈ 331 µM)
- zone of inhibition at 100 µg/disc (Staphylococcus aureus [6]): 0 mm
- zone of inhibition at 100 µg/disc (Klebsiella pneumoniae [7]): 0 mm
- zone of inhibition at 100 µg/disc (Dickeya chrysanthemi [8]): 15 mm
- zone of inhibition at 100 µg/disc (Bacillus pumilus [9]): 0 mm

Structure (SMILES): O=c1[nH][nH]c2c1C(c1ccccc1)CC(c1ccc(F)cc1)=C2 (stereo not given)
- zone of inhibition at 100 µg/disc (Bacillus thuringiensis [1]): 0 mm
- Activity [18]: 30.4%
- zone of inhibition at 100 µg/disc (Pseudomonas aeruginosa [2]): 0 mm
- Activity [3]: 70.5%
- IC50 [3]: 23.71 µg/mL (≈ 77.4 µM)
- Activity [19]: 86.9%
- Activity [20]: 90.8%
- Activity [21]: 70.5%
- Activity [22]: 90.7%
- LC50 (Athelia rolfsii): 912 µg/mL (≈ 2980 µM)
- Activity [23]: 90.8%
- MIC (Klebsiella pneumoniae [17]): 24.7 µg/mL (≈ 80.6 µM)
- zone of inhibition at 100 µg/disc (Xanthomonas oryzae [5]): 0 mm
- Activity [24]: 91%
- LC50 (Rhizoctonia solani): 669 µg/mL (≈ 2180 µM)
- zone of inhibition at 100 µg/disc (Staphylococcus aureus [6]): 0 mm
- zone of inhibition at 100 µg/disc (Klebsiella pneumoniae [7]): 15 mm
- zone of inhibition at 100 µg/disc (Dickeya chrysanthemi [8]): 0 mm
- zone of inhibition at 100 µg/disc (Bacillus pumilus [9]): 0 mm
- Activity [25]: 92.2%
- Activity [26]: 89%
- Activity [27]: 23.5%
